Legend:
P388 [1] = experiment: Cytotoxicity against P388 leukemia; format: functional, cell-based; conditions: Mus musculus
[2] = Inhibition of DNA topoisomerase II from rat liver measured as 50% reduction in the amount of minicircle DNA relative to the control
Tubulin = Tubulin (Bos taurus, UniProt Q6B856+Q862L2+Q862F3); experiment: Drug concentration needed to produce a 50% reduction of bovine brain tubulin polymerization relative to the control
ACHN = experiment: Inhibition of growth of renal cancer ACHN cell line; format: functional; conditions: Homo sapiens, read-out: ED50 (the source's name)
Summary of the method: (§1)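 Human tumour cell lines plated and grown 24 h in a CO2 incubator, then exposed to compound for 96 or 4 h. Cells counted by hemocytometer. IC50 is the concentration giving 50% reduction in cell number versus untreated control.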

[3] = Inhibition of growth of colon carcinoma COLO 2-1 cell line; format: functional; conditions: Homo sapiens, read-out: ED50 (the source's name)
Summary of the method: (§2)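 Cells were seeded and cultured for 24 h, then exposed to drug for 96 or 4 h. Cells were counted by hemocytometer. IC50 is the concentration giving a 50% reduction in cell number relative to control.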

COLO 320DM = experiment: Inhibition of growth of colon cancer COLO 320DM cell line; format: functional; conditions: Homo sapiens, read-out: ED50 (the source's name); summary of the method: as §2
Homo sapiens = organism: Homo sapiens; experiment: Inhibition of growth of hepatoma HLE cell line; format: functional; conditions: read-out: ED50 (the source's name); summary of the method: as §2
[4] = Inhibition of growth of renal cancer G-402 cell line; format: functional; conditions: Homo sapiens, read-out: ED50 (the source's name); summary of the method: as §1
[5] = Inhibition of growth of hepatoma HLF cell line; format: functional; conditions: Homo sapiens, read-out: ED50 (the source's name); summary of the method: as §2
[6] = system: Lewis lung carcinoma cell line; experiment: Increased life span at the lewis lung dose of 0.77 (mg/kg/day); format: functional, Mus musculus
[7] = system: Lewis lung carcinoma cell line; experiment: Increased life span at the lewis lung dose of 1.3 (mg/kg/day); format: functional, Mus musculus
[8] = system: Lewis lung carcinoma cell line; experiment: Increased life span at the lewis lung dose of 2.3 (mg/kg/day); format: functional, Mus musculus
[9] = system: Lewis lung carcinoma cell line; experiment: Increased life span at the lewis lung dose of 4 (mg/kg/day); format: functional, Mus musculus
[10] = system: Lewis lung carcinoma cell line; experiment: Increased life span at the lewis lung dose of 7 (mg/kg/day); format: functional, Mus musculus
[11] = system: Lewis lung carcinoma cell line; experiment: Mean body weight change after inoculation of 3.2 x 10 e 5 cells iv and administration of compounds iv from days 1-5 at the dose of 0.77 (mg/kg/day); format: functional, Mus musculus
Summary of the method: (§3)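 Male BDF1 mice (5 weeks) given 3.2 x 10^5 Lewis lung carcinoma cells iv on day 0, then dosed iv on days 1–5. Seven mice per group, 14 controls. Mean body weight change (g) taken from day 0 to day 6.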

[12] = system: Lewis lung carcinoma cell line; experiment: Mean body weight change after inoculation of 3.2 x 10 e 5 cells iv and administration of compounds iv from days 1-5 at the dose of 1.3 (mg/kg/day); format: functional, Mus musculus; summary of the method: as §3
[13] = system: Lewis lung carcinoma cell line; experiment: Mean body weight change after inoculation of 3.2 x 10 e 5 cells iv and administration of compounds iv from days 1-5 at the dose of 2.3 (mg/kg/day); format: functional, Mus musculus; summary of the method: as §3
[14] = system: Lewis lung carcinoma cell line; experiment: Mean body weight change after inoculation of 3.2 x 10 e 5 cells iv and administration of compounds iv from days 1-5 at the dose of 4 (mg/kg/day); format: functional, Mus musculus; summary of the method: as §3
[15] = system: Lewis lung carcinoma cell line; experiment: Mean body weight change after inoculation of 3.2 x 10 e 5 cells iv and administration of compounds iv from days 1-5 at the dose of 7 (mg/kg/day); format: functional, Mus musculus; summary of the method: as §3
P388 [16] = experiment: Antitumor activity in vivo expressed as the percentage increase in life span at the P388 dose of 1..3 (mg/kg/day); format: functional, Mus musculus
Summary of the method: (§4)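 P388 leukaemia, 1 × 10^6 cells given sc to male CDF1 mice (5 weeks old) on day 0. Drug was dosed iv on days 1–5 in saline with 3.5% DMSO and 6.5% Tween 80. Groups had 7 mice; controls had 10. ILS was calculated from mean survival time of treated versus control mice, excluding 30-day survivors.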

P388 [17] = experiment: Antitumor activity in vivo expressed as the percentage increase in life span at the P388 dose of 2.3 (mg/kg/day); format: functional, Mus musculus; summary of the method: as §4
P388 [18] = experiment: Antitumor activity in vivo expressed as the percentage increase in life span at the P388 dose of 4 (mg/kg/day); format: functional, Mus musculus; summary of the method: as §4
[19] = Inhibition of growth of lung non-small cell carcinoma PC-7 cell line; format: functional; conditions: Homo sapiens, read-out: ED50 (the source's name); summary of the method: as §2
[20] = Inhibition of growth of lung small cell carcinoma RERF-LC-MA cell line; format: functional; conditions: Homo sapiens; read-out: ED50 (the source's name); summary of the method: as §2
SBC-3 = experiment: Inhibition of growth of lung small cell carcinoma SBC-3 cell line; format: functional; conditions: Homo sapiens, read-out: ED50 (the source's name); summary of the method: as §1
[21] = system: Lewis lung carcinoma cell line; experiment: Percentage inhibition of tumor growth at the lewis lung dose of 7 (mg/kg/ day); format: functional, Mus musculus
Summary of the method: (§5)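 Lewis lung carcinoma fragments (2 mm3) implanted sc into male BDF1 mice (5 weeks) on day 0. Compound given iv on days 4–8, in saline or saline with 3.5% DMSO and 6.5% Tween 80. Seven mice per group, 10 controls. Percent inhibition from mean tumour weight versus control on day 17; p<0.05, 0.01 or 0.001 versus control.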

Mus musculus = experiment: The number of mice survived for 30 days at the dose of 5 (mg/kg/day); format: functional
A549 = experiment: Inhibition of growth lung non-small cell carcinoma A-549 cell line; format: functional; conditions: Homo sapiens, read-out: ED50 (the source's name); summary of the method: as §2
[22] = system: Lewis lung carcinoma cell line; experiment: Percentage inhibition of tumor growth at the lewis lung dose of 4 (mg/kg/ day); format: functional, Mus musculus; summary of the method: as §5

COc1cc([C@@H]2c3cc4c(cc3[C@@H](CCN(C)Cc3ccncc3)C3COC(=O)[C@@H]32)OCO4)cc(OC)c1O.Cl.Cl (some centres undefined)
IC50 (P388 [1]): 0.1 µM | IC50 [2]: 31.4 µM | IC50 (Tubulin): > 100 µM

COc1cc([C@@H]2c3cc4c(cc3[C@@H](CCN(C)CCN3CCCCC3)C3COC(=O)[C@@H]32)OCO4)cc(OC)c1O.Cl.Cl (some centres undefined)
EC50 (ACHN): 2.7 µg/mL | EC50 [3]: 29 µg/mL | EC50 (COLO 320DM): 3.2 µg/mL | EC50 (Homo sapiens): 0.36 µg/mL | EC50 [4]: 0.35 µg/mL | EC50 [5]: 4 µg/mL | ILS max [6]: 20% | ILS max [7]: 14% | ILS max [8]: 75% | ILS max [9]: 108% | ILS max [10]: 55% | bwc [11]: 0.7 g | bwc [12]: 0.1 g | bwc [13]: -0.6 g | bwc [14]: -1 g | bwc [15]: -3.5 g | ILS max (P388 [16]): 131% | ILS max (P388 [17]): 165% | ILS max (P388 [18]): 259% | EC50 [19]: 4.4 µg/mL | EC50 [20]: 27 µg/mL | EC50 (SBC-3): 0.54 µg/mL | IC50 [2]: 60.9 µM | IC50 (Tubulin): > 167 µM | Inhibition [21]: 97% | Survivors (Mus musculus): 6 | EC50 (A549): 1.8 µg/mL | Inhibition [22]: 72%

COc1cc([C@@H]2c3cc4c(cc3[C@@H](CCN(C)CCCN(C)C)C3COC(=O)[C@@H]32)OCO4)cc(OC)c1O.Cl.Cl (some centres undefined)
IC50 (P388 [1]): 0.055 µM | IC50 [2]: 26.9 µM | IC50 (Tubulin): > 100 µM

COc1cc([C@@H]2c3cc4c(cc3[C@@H](CCN(C)CCCCCCN(C)C)C3COC(=O)[C@@H]32)OCO4)cc(OC)c1O.Cl.Cl (some centres undefined)
IC50 (P388 [1]): 0.037 µM | IC50 [2]: 30 µM | IC50 (Tubulin): > 133 µM

COc1cc([C@@H]2c3cc4c(cc3[C@@H](CCN(C)Cc3ccccn3)C3COC(=O)[C@@H]32)OCO4)cc(OC)c1O.Cl.Cl (some centres undefined)
IC50 (P388 [1]): 0.14 µM | IC50 [2]: 31.4 µM | IC50 (Tubulin): > 100 µM

COc1cc([C@@H]2c3cc4c(cc3[C@@H](CCN(C)CCN3CCOCC3)C3COC(=O)[C@@H]32)OCO4)cc(OC)c1O.Cl.Cl (some centres undefined)
IC50 (P388 [1]): 0.26 µM | IC50 [2]: 116 µM | IC50 (Tubulin): > 167 µM

COc1cc([C@@H]2c3cc4c(cc3[C@@H](CCNCCN(C)C)C3COC(=O)[C@@H]32)OCO4)cc(OC)c1O.Cl.Cl (some centres undefined)
IC50 (P388 [1]): 0.04 µM | IC50 [2]: 13.3 µM | IC50 (Tubulin): > 100 µM

COc1cc([C@@H]2c3cc4c(cc3[C@@H](CCN(C)N3CCN(C)CC3)C3COC(=O)[C@@H]32)OCO4)cc(OC)c1O.Cl.Cl (some centres undefined)
IC50 (P388 [1]): 0.0043 µM | IC50 [2]: 32.3 µM | IC50 (Tubulin): > 100 µM

CCN(CC)CCN(C)CC[C@@H]1c2cc3c(cc2[C@@H](c2cc(OC)c(O)c(OC)c2)[C@H]2C(=O)OCC12)OCO3.Cl.Cl (some centres undefined)
IC50 (P388 [1]): 0.037 µM | IC50 [2]: 53.8 µM | IC50 (Tubulin): > 100 µM

COc1cc([C@@H]2c3cc4c(cc3[C@@H](CC(=O)O)C3COC(=O)[C@@H]32)OCO4)cc(OC)c1O (some centres undefined)
IC50 (P388 [1]): 15 µM

COc1cc([C@@H]2c3cc4c(cc3[C@@H](CCCO)C3COC(=O)[C@@H]32)OCO4)cc(OC)c1O (some centres undefined)
IC50 (P388 [1]): 0.05 µM | IC50 [2]: 42.1 µM | IC50 (Tubulin): 26 µM

COc1cc([C@@H]2c3cc4c(cc3[C@@H](CCO)C3COC(=O)[C@@H]32)OCO4)cc(OC)c1O (some centres undefined)
IC50 (P388 [1]): 0.05 µM | IC50 [2]: 13.8 µM | IC50 (Tubulin): 2 µM

COc1cc([C@@H]2c3cc4c(cc3[C@@H](CC(=O)NCCc3cccn3C)C3COC(=O)[C@@H]32)OCO4)cc(OC)c1O.Cl (some centres undefined)
IC50 (P388 [1]): 1.5 µM | IC50 (Tubulin): > 100 µM

COc1cc([C@@H]2c3cc4c(cc3[C@@H](CCN(C)CCO)C3COC(=O)[C@@H]32)OCO4)cc(OC)c1O.Cl (some centres undefined)
IC50 (P388 [1]): 0.07 µM | IC50 [2]: 17.2 µM | IC50 (Tubulin): > 100 µM

Source: ChEMBL document CHEMBL1127046, “Antitumor agents. 3. Synthesis and biological activity of 4 beta-alkyl derivatives containing hydroxy, amino, and amido groups of 4'-O-demethyl-4-desoxypodophyllotoxin as antitumor agents” (J Med Chem, 1993)
